# Mdm2 MdmX PPI: inhibitors of human Mdm2/MdmX interaction. O15151+Q00987. SaOS-2 split-luciferase Mdm2/MdmX complementation, luminescence. inhibition, % at 8 µM. actives 3% (n = 330,000);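 active = inhibition of at least 50% at 8 µM in the primary screen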
# Target sequence (O15151 whole entry, looked up): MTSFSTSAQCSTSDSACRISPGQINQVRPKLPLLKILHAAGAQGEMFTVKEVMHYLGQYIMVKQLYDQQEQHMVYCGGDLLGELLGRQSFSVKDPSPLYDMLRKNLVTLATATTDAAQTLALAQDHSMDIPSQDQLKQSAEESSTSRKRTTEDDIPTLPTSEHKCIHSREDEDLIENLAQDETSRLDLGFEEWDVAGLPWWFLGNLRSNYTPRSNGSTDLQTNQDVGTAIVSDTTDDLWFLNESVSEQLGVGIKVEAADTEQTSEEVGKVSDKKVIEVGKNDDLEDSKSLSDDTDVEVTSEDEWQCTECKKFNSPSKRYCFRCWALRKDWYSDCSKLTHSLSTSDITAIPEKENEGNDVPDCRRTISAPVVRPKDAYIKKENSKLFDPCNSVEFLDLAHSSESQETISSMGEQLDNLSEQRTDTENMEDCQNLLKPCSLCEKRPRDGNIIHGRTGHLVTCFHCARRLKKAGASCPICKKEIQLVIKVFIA
# Target sequence (Q00987 whole entry, looked up): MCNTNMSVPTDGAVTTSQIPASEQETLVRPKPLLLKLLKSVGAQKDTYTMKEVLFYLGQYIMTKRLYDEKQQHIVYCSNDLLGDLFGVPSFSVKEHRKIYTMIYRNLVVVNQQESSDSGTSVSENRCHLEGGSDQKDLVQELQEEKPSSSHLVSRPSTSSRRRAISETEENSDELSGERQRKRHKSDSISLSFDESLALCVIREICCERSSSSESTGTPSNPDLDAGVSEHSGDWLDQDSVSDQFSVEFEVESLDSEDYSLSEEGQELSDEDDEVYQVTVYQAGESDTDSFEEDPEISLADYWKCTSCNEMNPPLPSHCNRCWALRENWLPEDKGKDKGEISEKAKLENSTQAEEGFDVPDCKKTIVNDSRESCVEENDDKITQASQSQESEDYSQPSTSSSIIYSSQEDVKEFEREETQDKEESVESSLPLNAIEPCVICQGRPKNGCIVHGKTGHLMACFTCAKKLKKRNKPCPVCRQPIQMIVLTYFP
# CSC inhib: cancer stem cell inhibition; cancer stem cell-like cells viability, luminescence; actives 1.1% (n = 300,000); inhibition, % at 7.5 µM; in the data active = inhibition above about 75%; inconclusive = no clear call, values can overlap the other calls; tested in HMLE shEcad cells
# UPR XBP1 act: activators of adaptive arm of unfolded protein response (XBP1) | activation, % at 20 µM | actives 0.33% (n = 330,000) | CHO-XBP1 luciferase reporter, IRE1-XBP1 UPR activation, luminescence; percent of tunicamycin response, DMSO as zero | AID 463104;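 active = versus positive control, 20 µM dose yields 30% or more activation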;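 also: 100% = tunicamycin at 10 µg/mL and 0% = DMSO only wells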
#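 Assay system: CHO-XBP1 luciferase reporter cells; Schedule: 6 h treatment, 37 °C; Detection: glow luminescence from Steady-Glo reagent; Benchmarks: high control tunicamycin 10 µg/mL final, low control DMSO vehicle only.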
# UPR CHOP act: activators of apoptotic arm of unfolded protein response (CHOP); activation, % at 10 µM; AID 449763; CHO-CHOP luciferase reporter, UPR activation, luminescence; percent of tunicamycin response over DMSO baseline; actives 0.34% (n = 330,000);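 active = at 10 µM dose, activation of 40% or more, normalized to positive control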;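 also: 100% = tunicamycin at 10 µg/mL and 0% = DMSO alone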
#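 Assay system: CHO-CHOP cells, stable luciferase reporter of PERK-eIF2a-CHOP signalling / Buffer or medium: F12 plus 10% serum / Compound dosing: one dose, 10 µM in 0.5% DMSO / Times: 6 h compound treatment, 37 °C / Technique: luciferase luminescence / Read-out: % reporter activation, DMSO baseline versus tunicamycin full activation / Benchmarks: tunicamycin and DMSO controls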
# SKKanGAS inh: SKKanGAS growth inhibition. S. pyogenes SKKanGAS, kanamycin growth, BacTiter-Glo, 6 h. inhibition, % at 7.5 µM. actives 1.3% (n = 300,000);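 active = mean replicate score, as percent of positive control median, at least 50; inconclusive = mean below 50 but one replicate at or above 50; inactive = mean and every replicate below 50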;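 also: strain carries kanamycin resistance gene driven by streptokinase promoter and grows in 40 µg/ml kanamycin; loss of luminescence reflects streptokinase promoter inhibition or plain growth inhibition; 0% = median of DMSO wells and 100% = positive control at its reference dose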
# Beta apoptosis: blocks beta cell apoptosis. INS-1E cytokine-induced death, ATP luminescence, 48 h; percent of positive-control rescue, neutral wells zero. protection from apoptosis, % (no concentration beside the values). actives 0.8% (n = 300,000);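 active = Every replicate reaches about 75%, or at least half do and their mean reaches it too, limit read from the data; inconclusive = At least half of replicates reach the limit but their mean does not; inactive = Under half of replicates reach the limit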;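 also: 0% = cytokine-treated negative control wells and 100% = positive control rescue; higher means more ATP so stronger rescue from cytokine killing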
# Mdm2 MdmX conf: confirmation of human Mdm2/MdmX interaction inhibitors; inhibition, % at 8 µM; AID 489028; shares compounds with Mdm2 MdmX PPI; Mdm2-MdmX binding, luminescent assay; actives 55% (n = 10,000); in the data active = inhibition above about 40%
# Full FLuc ctr: counter-screen for Mdm2/MdmX inhibitors: full-length luciferase | shares compounds with Mdm2 MdmX PPI | SaOS-2 full-length luciferase counterscreen, luminescence | actives 77% (n = 6,200) | AID 504607 | inhibition, % at 8 µM;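 active = mean inhibition at 8 µM reaching about 37%, which flags the compound as non-specific, limit read from the data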;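 also: p53-null SaOS-2 cells with luciferase driven by a doxycycline-inducible promoter; compound on cells about two nights before reading with doxycycline added after day one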
# Active calls of the source: *; ? = inconclusive; · = no result shown. A selection: hits, their analogues and other compounds. The true share with any hit is near 4.8%.
SMILES,Mdm2 MdmX PPI,CSC inhib,UPR XBP1 act,UPR CHOP act,SKKanGAS inh,Beta apoptosis,Mdm2 MdmX conf,Full FLuc ctr
Cc1cc(Oc2ccccc2)nc(NCc2ccccc2)n1,45.0,26.7,-2.3,1.5,21.3,-9.8,·,·
COc1ccc(-c2csc(NC(C)c3nc4cc(Cl)c(Cl)cc4n3CCCO)n2)cc1 (stereo not drawn),59.2*,-5.6,2.6,-1.0,34.3,31.8,30.1,·
CCOc1cc(/C=C2\CN(C)C/C(=C\c3ccc(O)c(OCC)c3)C2=O)ccc1O,100.3*,104.6*,-3.5,43.8*,19.8,1.0,100.2*,14.1
Nc1nnc(-c2cn(-c3ccccc3)nc2-c2ccc(Cl)cc2)o1,57.7*,11.5,6.6,0.0,-7.2,-1.2,25.1,·
CC(=O)Nc1cccc(NC(=O)c2cc(-c3cccnc3)nc3ccc(Br)cc23)c1,68.1*,33.4,-2.0,3.8,31.2,35.0,73.1*,89.7*
OCCN1CCN(CC(O)COc2ccc(C34CC5CC(CC(C5)C3)C4)cc2)CC1 (stereo not drawn),94.7*,112.5*,28.3,6.9,19.0,47.4,72.7*,21.7
C=CC[C@H](CC(=O)NCCO)C(=O)N[C@@H](COC(=O)[C@H](CC=C)CC(=O)OC(C)(C)C)Cc1c[nH]c2ccccc12,21.6,-18.4,-1.3,-0.7,·,1.9,·,·
Cc1ccc(C(=O)NCC(=O)Nc2ccc(Cl)cc2)s1,19.1,-2.9,-2.2,-0.1,·,11.3,·,·
CCn1c(=O)c(C(=O)CN(C)CC(=O)Nc2ccccc2Br)c(N)n(Cc2ccccc2)c1=O,15.5,·,-0.7,0.3,·,·,·,·
CC1c2ccccc2SC(CCCN(C)C)c2ccccc21 (stereo not drawn),52.5*,10.4,-0.1,0.1,3.6,3.3,3.1,·
O=C1OC(Nc2ccc3c(c2)OCO3)c2ccccc21 (stereo not drawn),70.1*,8.8,-0.1,0.7,6.0,-31.3,41.1*,54.8*
Cc1cc(C)c(C(=O)/C=C/C=C/c2ccccc2)c(=O)[nH]1,27.5,1.2,3.6,3.2,28.0,-0.8,·,·
Cc1nn(-c2ccccc2)c2sc(C(=O)O)cc12,5.7,-0.5,1.6,1.2,-6.2,-5.0,·,·
CCN(CC)c1nc(C#N)cc(-c2ccc(OC)cc2)n1,53.8*,-1.9,0.2,-0.1,20.3,21.6,65.0*,47.0*
CCOc1ccc(NC(=O)C2CCCN(S(=O)(=O)c3cnc[nH]3)C2)cc1 (stereo not drawn),-24.1,-2.0,-0.8,-0.4,2.6,-8.9,·,·
COc1cccc(/C=N/Nc2nc(Nc3ccc([N+](=O)[O-])cc3)nc(N3CCCC3)n2)c1O,96.1*,·,7.9,7.2,72.9*,59.9,89.4*,39.1*
CC(=O)N[C@@H](C)c1nc2ccccc2n1CCCN1CCN(c2nc(-c3ccc(C)cc3)cs2)CC1,4.5,-5.4,3.6,1.2,16.4,0.3,·,·
CCOC(=O)c1c(NC(=O)C(NCCN(C)C)c2ccccc2)sc2c1CCCC2 (stereo not drawn),94.2*,27.4,-0.2,1.7,16.0,23.8,37.1,68.6*
O=[N+]([O-])c1cccc(-c2cc3cccc[n+]3cc2-c2cccc([N+](=O)[O-])c2)c1,19.2,-2.7,-0.8,-1.1,6.3,-2.7,·,·
COC(=O)[C@@]12CCCCN1[C@H](c1ccc(-c3ccc(Cl)c(Cl)c3)cc1)[C@H]1C(=O)N(C)C(=O)[C@H]12,66.9*,·,-1.3,1.0,·,4.4,20.5,·
O=C(CN1c2ccccc2Sc2ccccc21)NNC(=S)Nc1ccc(Cl)cc1Cl,66.2*,?,0.5,0.0,110.8*,17.9,6.5,·
COc1cccc(Oc2cn[nH]c2-c2ccc(OC)cc2O)c1,27.3,35.3,2.2,0.1,14.4,·,·,·
COc1ccc2cc3c(N)nn(C(=O)Cc4ccccc4OC)c3nc2c1,72.5*,0.6,2.0,-0.7,-0.9,-4.5,67.0*,61.6*
COc1ccc(Cc2nnc(NC(=O)Nc3ccccc3)s2)cc1OC,16.1,-2.3,2.5,4.2,-2.5,-2.8,·,·

# High-throughput results: PubChem, several laboratories
